Source: ChEMBL document CHEMBL1154078, “Synthesis of novel purine nucleosides towards a selective inhibition of human butyrylcholinesterase” (Bioorg Med Chem, 2009)
Active and inactive are the calls of the source. No cut-off for these calls is given here.

Assays:
Cholinesterase [1] = biological target: T1, Cholinesterase (Homo sapiens, UniProt P06276); test: Inhibition of BChE in human serum assessed as hydrolysis of butyrylthiocholine at 100 ug/mL by Ellman's method; format: cell-free
How it was run: (§1)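 Human serum BChE (0.44 U/mL solution) in 0.1 M phosphate buffer pH 8.0 with S-butyrylthiocholine iodide and DTNB. Absorbance at 410 nm followed kinetically for 4 min at 30 °C, at least four replicates. Inhibition % = 100 − 100·V/V_max, where V_max comes from blanks without inhibitor; one-sided t-test. IC50 obtained by non-linear regression of the dose–response, given as mean ± SEM.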

[2] = biological target: T2, Acetylcholinesterase (Bos taurus) (UniProt P23795); test: Inhibition of AChE in bovine erythrocytes assessed as hydrolysis of acetylthiocholine by Ellman's method
T2 sequence (whole entry): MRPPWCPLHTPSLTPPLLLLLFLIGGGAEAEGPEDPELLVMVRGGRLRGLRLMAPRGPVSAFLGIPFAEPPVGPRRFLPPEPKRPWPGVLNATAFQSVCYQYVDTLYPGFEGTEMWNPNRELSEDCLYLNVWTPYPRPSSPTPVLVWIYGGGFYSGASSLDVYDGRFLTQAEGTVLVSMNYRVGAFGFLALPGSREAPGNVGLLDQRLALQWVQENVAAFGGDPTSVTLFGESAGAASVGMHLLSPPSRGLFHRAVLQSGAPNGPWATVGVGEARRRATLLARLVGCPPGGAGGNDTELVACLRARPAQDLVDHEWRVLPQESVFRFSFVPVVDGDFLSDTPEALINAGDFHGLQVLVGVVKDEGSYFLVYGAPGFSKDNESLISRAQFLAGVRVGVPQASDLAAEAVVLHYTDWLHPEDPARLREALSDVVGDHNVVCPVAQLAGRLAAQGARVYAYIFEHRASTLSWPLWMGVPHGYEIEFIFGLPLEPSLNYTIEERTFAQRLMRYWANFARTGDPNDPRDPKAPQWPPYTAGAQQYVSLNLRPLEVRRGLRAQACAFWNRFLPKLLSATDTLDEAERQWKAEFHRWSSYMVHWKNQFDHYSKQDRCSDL
How it was run: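 Bovine erythrocyte AChE (1.32 U/mL solution) in 0.1 M phosphate buffer pH 8.0 with acetylthiocholine iodide and DTNB. Yellow product read kinetically at 410 nm for 4 min at 30 °C. Rates compared with no-inhibitor V_max; inhibition % = 100 − 100·V/V_max. At least four replicates. One-sided t-test against 0% inhibition.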

Cholinesterase [3] = biological target: T1, Cholinesterase; test: Inhibition of BChE in human serum assessed as hydrolysis of butyrylthiocholine at 0.1 ug/mL by Ellman's method; how it was run: as §1
Cholinesterase [4] = biological target: T1, Cholinesterase; test: Inhibition of BChE in human serum assessed as hydrolysis of butyrylthiocholine at 1 ug/mL by Ellman's method; format: cell-free; how it was run: as §1
Cholinesterase [5] = biological target: T1, Cholinesterase; test: Inhibition of BChE in human serum assessed as hydrolysis of butyrylthiocholine by Ellman's method; format: cell-free
How it was run: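 Human serum BChE (0.44 U/mL solution) in 0.1 M phosphate buffer pH 8.0 with S-butyrylthiocholine iodide and DTNB. Absorbance at 410 nm followed kinetically for 4 min at 30 °C, at least four replicates. IC50 obtained by non-linear regression of the dose–response, given as mean ± SEM.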

Cholinesterase [6] = biological target: T1, Cholinesterase; test: Inhibition of BChE in human serum assessed as hydrolysis of butyrylthiocholine at 0.01 ug/mL by Ellman's method; format: cell-free; how it was run: as §1
Cholinesterase [7] = biological target: T1, Cholinesterase; test: Inhibition of BChE in human serum assessed as hydrolysis of butyrylthiocholine at 10 ug/mL by Ellman's method; how it was run: as §1
[8] = Cytotoxicity against human A549 cells assessed as cell viability at 0.2 ug/mL after 24 hrs by MTT assay relative to control; format: cell-based; conditions: read-out: Activity
How it was run: (§2)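 A549 cells seeded, left 24 h to attach, then exposed to compound for 24 h. Hydrogen peroxide served as positive control and pure solvent as negative control. At 48 h of culture, MTT added to a final concentration of 0.5 mg/mL and incubated 3 h. Medium removed, cells washed twice, formazan dissolved in DMSO with shaking for 20 min at room temperature.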

[9] = Cytotoxicity against human A549 cells assessed as cell viability at 2000 ug/mL after 24 hrs by MTT assay relative to control; format: cell-based; conditions: read-out: Activity; how it was run: as §2
[10] = Cytotoxicity against human A549 cells assessed as cell viability at 2 ug/mL after 24 hrs by MTT assay relative to control; format: cell-based; conditions: read-out: Activity; how it was run: as §2
[11] = Cytotoxicity against human A549 cells assessed as cell viability at 200 ug/mL after 24 hrs by MTT assay relative to control; format: cell-based; conditions: read-out: Activity; how it was run: as §2
[12] = Cytotoxicity against human A549 cells assessed as cell viability at 20 ug/mL after 24 hrs by MTT assay relative to control; format: cell-based; conditions: read-out: Activity; how it was run: as §2
[13] = Cytotoxicity against human A549 cells assessed as cell viability at 100 ug/mL after 24 hrs by MTT assay relative to control; format: cell-based; conditions: read-out: Activity
How it was run: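 A549 cells seeded, allowed to attach 24 h, then exposed to compound for 24 h; hydrogen peroxide positive control, solvent negative control. MTT added at 48 h of culture (final 0.5 mg/mL), 3 h incubation, cells washed twice, formazan dissolved in DMSO with 20 min shaking at room temperature; viable, metabolically active cells quantified.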

T1 sequence (P06276 whole entry): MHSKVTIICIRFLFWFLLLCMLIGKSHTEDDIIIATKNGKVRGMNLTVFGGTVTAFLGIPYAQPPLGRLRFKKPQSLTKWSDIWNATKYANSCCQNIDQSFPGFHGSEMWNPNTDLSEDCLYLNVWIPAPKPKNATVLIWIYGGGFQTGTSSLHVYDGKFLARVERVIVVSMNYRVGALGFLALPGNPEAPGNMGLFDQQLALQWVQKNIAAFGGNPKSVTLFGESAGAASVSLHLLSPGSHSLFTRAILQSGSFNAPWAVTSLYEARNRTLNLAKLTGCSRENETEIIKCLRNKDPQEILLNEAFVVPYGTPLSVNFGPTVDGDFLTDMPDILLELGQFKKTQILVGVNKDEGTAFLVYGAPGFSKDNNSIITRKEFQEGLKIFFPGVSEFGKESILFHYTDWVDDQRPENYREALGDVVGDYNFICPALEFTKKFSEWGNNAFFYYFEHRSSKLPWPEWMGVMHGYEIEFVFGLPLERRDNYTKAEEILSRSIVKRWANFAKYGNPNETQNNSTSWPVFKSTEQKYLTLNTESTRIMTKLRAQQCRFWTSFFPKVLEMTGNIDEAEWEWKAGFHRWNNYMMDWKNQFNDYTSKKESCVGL

Structure (SMILES) | inhibition (Cholinesterase [1]) | inhibition [2] | inhibition (Cholinesterase [3]) | inhibition (Cholinesterase [4]) | IC50 (Cholinesterase [5]) | inhibition (Cholinesterase [6]) | inhibition (Cholinesterase [7]) | viability at 24 h, 0.2 ug/mL [8] | viability at 24 h, 2000 ug/mL [9] | viability at 24 h, 2 ug/mL [10] | viability at 24 h, 200 ug/mL [11] | viability at 24 h, 20 ug/mL [12] | viability at 24 h, 100 ug/mL [13]
CO[C@H]1O[C@H](COC(C)=O)[C@@H](OC(C)=O)[C@@]2(OC(C)=O)[C@@H](OC(C)=O)CO[C@@H]12 | < 5% | inactive | – | – | – | – | – | – | – | – | – | – | –
CC(=O)Nc1nc(Cl)c2c(ncn2[C@@H]2O[C@@H]([C@@H](N=[N+]=[N-])C(=O)OCc3ccccc3)[C@@H](OCc3ccccc3)[C@@]3(OCc4ccccc4)[C@@H](OCc4ccccc4)CO[C@@H]23)n1 | 91% | inactive | 63% | 77% | 0.14 µM | 10% | 79% | – | – | – | – | – | –
CC(=O)Nc1nc(Cl)c2c(ncn2[C@@H]2O[C@H](COC(C)=O)[C@@H](OCc3ccccc3)[C@@]3(OCc4ccccc4)[C@@H](OCc4ccccc4)CO[C@@H]23)n1 | 84% | inactive | 20% | 70% | 0.76 µM | – | 85% | – | – | – | – | – | –
CC(=O)Nc1nc(Cl)c2ncn([C@@H]3O[C@H](COC(C)=O)[C@@H](OCc4ccccc4)[C@@]4(OCc5ccccc5)[C@@H](OCc5ccccc5)CO[C@@H]34)c2n1 | 48% | inactive | – | – | – | – | 11% | – | – | – | – | – | –
CO[C@H]1O[C@@H]([C@@H](N=[N+]=[N-])C(=O)OCc2ccccc2)[C@@H](OCc2ccccc2)[C@@]2(OCc3ccccc3)[C@@H](OCc3ccccc3)CO[C@@H]12 | 98% | inactive | – | 14% | 13.4 µM | – | 73% | 90.5% | 16% | 76.2% | 64.2% | 63.6% | –
COC(=O)[C@H](N=[N+]=[N-])[C@@H]1O[C@@H](n2cnc3nc(NC(C)=O)nc(Cl)c32)[C@@H]2OC[C@H](OCc3ccccc3)[C@]2(OCc2ccccc2)[C@@H]1OCc1ccccc1 | – | inactive | – | – | – | – | – | 103% | 21.3% | 99.9% | 52.3% | 69.3% | –
COC(=O)[C@@H](N=[N+]=[N-])[C@@H]1O[C@@H](n2cnc3nc(NC(C)=O)nc(Cl)c32)[C@@H]2OC[C@H](OCc3ccccc3)[C@]2(OCc2ccccc2)[C@@H]1OCc1ccccc1 | – | inactive | – | – | – | – | – | 103% | 15.1% | 77.7% | 19.5% | 40.8% | –
C=C[C@@H](O)[C@@H]1O[C@H](OC)[C@@H]2OC[C@H](OCc3ccccc3)[C@]2(OCc2ccccc2)[C@@H]1OCc1ccccc1 | 73% | inactive | – | – | 50 µM | – | 23% | – | – | – | – | – | –
CO[C@H]1O[C@@H]([C@@H](O)C(=O)OCc2ccccc2)[C@@H](OCc2ccccc2)[C@@]2(OCc3ccccc3)[C@@H](OCc3ccccc3)CO[C@@H]12 | 95% | inactive | – | 7% | 16.1 µM | – | 56% | 91.9% | 36% | 81.6% | 63.6% | 67.2% | –
CO[C@H]1O[C@@H]([C@H](N=[N+]=[N-])C(=O)OCc2ccccc2)[C@@H](OCc2ccccc2)[C@@]2(OCc3ccccc3)[C@@H](OCc3ccccc3)CO[C@@H]12 | 91% | inactive | 15% | 36% | 4.2 µM | – | 64% | 90.2% | 25% | 71.2% | 47.9% | 73.9% | –
CC(=O)Nc1nc(Cl)c2c(ncn2[C@@H]2O[C@@H]([C@H](N=[N+]=[N-])C(=O)OCc3ccccc3)[C@@H](OCc3ccccc3)[C@@]3(OCc4ccccc4)[C@@H](OCc4ccccc4)CO[C@@H]23)n1 | 81% | inactive | – | 9% | 22 µM | – | 34% | 88.5% | 7.32% | 82.2% | 51.3% | 46.9% | –
CCN(C)C(=O)Oc1cccc([C@H](C)N(C)C)c1 [RIVASTIGMINE] | 100% | inactive | 76% | 100% | – | – | 100% | – | – | – | – | – | 89%
CO[C@H]1O[C@@H]([C@H](O)C(=O)OCc2ccccc2)[C@@H](OCc2ccccc2)[C@@]2(OCc3ccccc3)[C@@H](OCc3ccccc3)CO[C@@H]12 | 55% | inactive | – | – | 133 µM | – | 8% | – | – | – | – | – | –
C=C[C@H](O)[C@@H]1O[C@H](OC)[C@@H]2OC[C@H](OCc3ccccc3)[C@]2(OCc2ccccc2)[C@@H]1OCc1ccccc1 | 76% | inactive | – | 4% | 31 µM | – | 54% | – | – | – | – | – | –
CO[C@H]1O[C@H](CO)[C@@H](OCc2ccccc2)[C@@]2(OCc3ccccc3)[C@@H](OCc3ccccc3)CO[C@@H]12 | 60% | inactive | – | – | 148 µM | – | < 5% | – | – | – | – | – | –
CO[C@H]1O[C@H](COC(=O)c2ccccc2)[C@@H](OC(=O)c2ccccc2)[C@@]2(OC(=O)c3ccccc3)[C@@H](OC(=O)c3ccccc3)CO[C@@H]12 | 7% | inactive | – | – | – | – | – | – | – | – | – | – | –
CO[C@H]1O[C@H](CO)[C@@H](O)[C@@]2(O)[C@@H](O)CO[C@@H]12 | < 5% | inactive | – | – | – | – | – | – | – | – | – | – | –
